Experimental data as given in ChEMBL document CHEMBL2016469, “Synthesis and evaluation of 1-(substituted)-3-prop-2-ynylureas as antiangiogenic agents” (Bioorg Med Chem Lett, 2012).
Active and inactive are the calls of the source. The rule behind the calls is not given here.

Key:
[1] = Cytotoxicity against human EAhy926 cells after 48 hrs by MTT assay; format: functional, cell-based; settings: EA.hy 926, 48 h
HUVEC [2] = experiment: Angiogenic activity in HUVEC assessed as induction of tube formation at 12.5 nM after 24 hrs by hematoxylin staining analysis; format: functional, cell-based; settings: Homo sapiens
HeLa [3] = experiment: Cytotoxicity against human HeLa cells after 48 hrs by MTT assay; format: functional, cell-based
A-431 = experiment: Cytotoxicity against human A431 cells over expressing EGFR after 48 hrs by MTT assay; format: functional, cell-based; settings: A-431, 48 h
HUVEC [4] = experiment: Cytotoxicity against HUVEC after 48 hrs by MTT assay; format: cell-based; settings: Homo sapiens
Summary of the method: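 MTT assay. HeLa and MCF-7 were tested at 1 and 100 μM. HUVEC cytotoxicity was measured the same way as for HeLa and MCF-7, to define non-cytotoxic doses for the tube-formation work. IC50 values taken as means of three independent experiments.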

HUVEC [5] = experiment: Cytotoxicity against HUVEC at 12.5 nM after 48 hrs by MTT assay; format: cell-based; settings: human, 0.0125 µM
MCF7 [6] = experiment: Cytotoxicity against human MCF7 cells after 48 hrs by MTT assay; format: functional, cell-based; settings: MCF7, 48 h
[7] = biological target: Platelet-derived growth factor receptor beta (Homo sapiens) (UniProt P09619); experiment: Inhibition of human recombinant PDGFR-beta expressed in insect cells using Ulight-Poly GAT[EAY(1:1:1)]n as substrate at 1 uM after 60 mins by fluorescence assay
Sequence of Platelet-derived growth factor receptor beta (Homo sapiens) (P09619 whole entry): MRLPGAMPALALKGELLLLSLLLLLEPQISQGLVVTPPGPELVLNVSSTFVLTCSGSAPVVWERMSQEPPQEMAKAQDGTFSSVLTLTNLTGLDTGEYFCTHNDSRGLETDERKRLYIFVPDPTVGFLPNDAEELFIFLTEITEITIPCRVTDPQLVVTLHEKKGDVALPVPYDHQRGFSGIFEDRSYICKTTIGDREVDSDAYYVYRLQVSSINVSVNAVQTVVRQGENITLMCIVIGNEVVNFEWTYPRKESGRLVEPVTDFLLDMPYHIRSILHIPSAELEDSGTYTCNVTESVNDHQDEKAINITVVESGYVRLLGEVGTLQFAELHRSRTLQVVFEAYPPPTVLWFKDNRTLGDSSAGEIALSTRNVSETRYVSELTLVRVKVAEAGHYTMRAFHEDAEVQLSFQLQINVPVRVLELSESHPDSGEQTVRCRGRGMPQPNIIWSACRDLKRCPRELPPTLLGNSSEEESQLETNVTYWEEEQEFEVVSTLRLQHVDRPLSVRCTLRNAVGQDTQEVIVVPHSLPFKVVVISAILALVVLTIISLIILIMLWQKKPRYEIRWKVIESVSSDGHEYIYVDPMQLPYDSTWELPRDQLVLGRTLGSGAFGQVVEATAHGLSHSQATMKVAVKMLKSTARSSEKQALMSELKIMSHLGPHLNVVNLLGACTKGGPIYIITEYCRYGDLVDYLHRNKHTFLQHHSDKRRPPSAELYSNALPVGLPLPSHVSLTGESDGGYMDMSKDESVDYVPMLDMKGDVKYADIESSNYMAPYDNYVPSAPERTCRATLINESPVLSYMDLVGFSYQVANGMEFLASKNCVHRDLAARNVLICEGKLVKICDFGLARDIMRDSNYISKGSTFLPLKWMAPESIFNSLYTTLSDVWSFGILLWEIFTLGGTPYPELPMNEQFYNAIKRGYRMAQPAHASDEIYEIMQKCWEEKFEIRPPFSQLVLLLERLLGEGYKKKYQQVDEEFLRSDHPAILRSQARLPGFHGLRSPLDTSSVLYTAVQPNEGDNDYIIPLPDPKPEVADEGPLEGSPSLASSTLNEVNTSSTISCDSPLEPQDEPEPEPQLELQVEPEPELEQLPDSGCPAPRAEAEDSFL
Summary of the method: (§1)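 In vitro kinase assay against FGFR1, PDGFRβ or VEGFR2 with test compound at 1 μM. Read-out is the level of phosphorylation of a tyrosine kinase-specific ligand peptide substrate.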

HUVEC [8] = experiment: Ratio of IC50 for cytotoxicity in HUVEC to EC50 for antiangiogenic activity in HUVEC; format: functional, Homo sapiens
Summary of the method: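 Ratio of HUVEC cytotoxic IC50 (MTT) to antiangiogenic ED50 from the HUVEC tube-formation assay.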

MCF7 [9] = experiment: Cytotoxicity against human MCF7 cells at 100 uM after 48 hrs by MTT assay; format: functional; settings: MCF7, 48 h, read-out: GI
Summary of the method: (§2)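 MTT cytotoxicity screen against HeLa or MCF-7 cells at a single test concentration of 100 μM (screen also included 1 μM).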

HeLa [10] = experiment: Cytotoxicity against human HeLa cells at 100 uM after 48 hrs by MTT assay; format: functional; settings: read-out: GI; summary of the method: as §2
HUVEC [11] = experiment: Antiangiogenic activity in HUVEC assessed as suppression of tube formation after 24 hrs by hematoxylin staining analysis; format: functional, cell-based; settings: Homo sapiens
HUVEC [12] = experiment: Antiangiogenic activity in HUVEC assessed as suppression of tube formation at 25 nM after 24 hrs by hematoxylin staining analysis; format: functional; settings: Homo sapiens
[13] = biological target: Fibroblast growth factor receptor 1 (Homo sapiens) (UniProt P11362); experiment: Inhibition of human recombinant FGFR1 expressed in insect cells using Ulight-CAGAGAIETDKEYYTVKD as substrate at 1 uM after 60 mins by fluorescence assay; summary of the method: as §1
Sequence of Fibroblast growth factor receptor 1 (Homo sapiens) (P11362 22-822 limits assumed): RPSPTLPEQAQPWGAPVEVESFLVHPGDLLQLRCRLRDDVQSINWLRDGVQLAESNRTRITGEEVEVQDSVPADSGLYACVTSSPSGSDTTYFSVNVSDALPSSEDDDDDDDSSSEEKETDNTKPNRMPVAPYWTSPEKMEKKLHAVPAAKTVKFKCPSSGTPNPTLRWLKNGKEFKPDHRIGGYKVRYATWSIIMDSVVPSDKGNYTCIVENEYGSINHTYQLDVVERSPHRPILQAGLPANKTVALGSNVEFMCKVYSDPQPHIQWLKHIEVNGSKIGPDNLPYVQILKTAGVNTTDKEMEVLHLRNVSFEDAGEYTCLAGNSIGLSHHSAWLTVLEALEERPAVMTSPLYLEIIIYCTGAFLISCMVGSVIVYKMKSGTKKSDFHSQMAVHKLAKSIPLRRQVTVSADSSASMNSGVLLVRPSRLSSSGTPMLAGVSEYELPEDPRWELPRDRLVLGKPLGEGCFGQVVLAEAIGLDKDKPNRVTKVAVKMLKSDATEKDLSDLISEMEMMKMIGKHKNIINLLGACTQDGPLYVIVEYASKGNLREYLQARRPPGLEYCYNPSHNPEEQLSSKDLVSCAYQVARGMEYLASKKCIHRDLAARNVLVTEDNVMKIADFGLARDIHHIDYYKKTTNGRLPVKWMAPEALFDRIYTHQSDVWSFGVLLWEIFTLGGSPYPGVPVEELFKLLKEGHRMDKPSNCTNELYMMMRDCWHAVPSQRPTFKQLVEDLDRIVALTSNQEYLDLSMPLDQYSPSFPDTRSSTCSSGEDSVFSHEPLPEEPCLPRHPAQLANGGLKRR

[14] = biological target: Vascular endothelial growth factor receptor 2 (Homo sapiens) (UniProt P35968); experiment: Inhibition of human recombinant VEGFR2 expressed in insect cells using Ulight-CAGAGAIETDKEYYTVKD as substrate at 1 uM after 60 mins by fluorescence assay; summary of the method: as §1
Sequence of Vascular endothelial growth factor receptor 2 (Homo sapiens) (P35968 whole entry): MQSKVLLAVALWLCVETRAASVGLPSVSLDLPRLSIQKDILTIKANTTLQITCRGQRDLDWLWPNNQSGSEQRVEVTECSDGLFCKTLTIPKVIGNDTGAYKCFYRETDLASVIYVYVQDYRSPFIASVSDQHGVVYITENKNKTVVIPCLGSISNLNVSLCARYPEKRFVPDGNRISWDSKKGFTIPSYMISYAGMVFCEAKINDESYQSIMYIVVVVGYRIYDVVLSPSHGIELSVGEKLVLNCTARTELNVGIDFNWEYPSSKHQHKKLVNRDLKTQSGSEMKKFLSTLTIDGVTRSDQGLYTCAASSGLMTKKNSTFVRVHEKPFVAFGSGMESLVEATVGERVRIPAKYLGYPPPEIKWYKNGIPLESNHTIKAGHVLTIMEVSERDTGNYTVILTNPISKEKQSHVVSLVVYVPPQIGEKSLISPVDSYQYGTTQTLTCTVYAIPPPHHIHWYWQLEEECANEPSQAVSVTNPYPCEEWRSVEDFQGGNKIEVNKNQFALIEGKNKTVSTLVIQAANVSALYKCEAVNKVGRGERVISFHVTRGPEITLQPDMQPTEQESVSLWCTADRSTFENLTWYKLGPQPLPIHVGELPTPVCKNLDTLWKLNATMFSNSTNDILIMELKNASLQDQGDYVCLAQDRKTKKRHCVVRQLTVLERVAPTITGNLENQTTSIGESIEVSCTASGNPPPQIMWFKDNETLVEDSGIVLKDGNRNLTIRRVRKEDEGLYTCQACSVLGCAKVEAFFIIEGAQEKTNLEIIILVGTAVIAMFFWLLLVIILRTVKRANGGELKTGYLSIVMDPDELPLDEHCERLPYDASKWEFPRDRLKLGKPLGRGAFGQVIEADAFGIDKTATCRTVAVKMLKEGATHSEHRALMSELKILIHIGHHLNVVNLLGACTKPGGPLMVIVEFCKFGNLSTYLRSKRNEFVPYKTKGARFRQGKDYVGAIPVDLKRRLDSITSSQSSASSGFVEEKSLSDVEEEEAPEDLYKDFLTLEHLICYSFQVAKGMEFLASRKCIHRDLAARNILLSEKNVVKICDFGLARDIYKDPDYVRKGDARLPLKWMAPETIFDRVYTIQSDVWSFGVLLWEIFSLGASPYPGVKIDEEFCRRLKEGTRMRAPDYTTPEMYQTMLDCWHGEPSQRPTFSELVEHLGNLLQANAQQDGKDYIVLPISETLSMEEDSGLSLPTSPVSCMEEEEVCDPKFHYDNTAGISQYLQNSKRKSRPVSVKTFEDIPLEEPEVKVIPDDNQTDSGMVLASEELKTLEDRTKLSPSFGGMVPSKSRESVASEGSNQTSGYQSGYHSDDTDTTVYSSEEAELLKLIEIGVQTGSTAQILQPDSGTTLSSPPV

K562 = experiment: Cytotoxicity against human K562 cells; format: functional, cell-based
HUVEC [15] = experiment: Antiangiogenic activity in HUVEC assessed as suppression of tube formation at 6.25 uM after 24 hrs by hematoxylin staining analysis; format: functional; settings: Homo sapiens
MDA-MB-231 = experiment: Cytotoxicity against human MDA-MB-231 cells; format: functional, cell-based
[16] = Homo sapiens, HeLa, 48 h, read-out: IC50

SMILES | IC50 [1] [µM] | IC50 (A-431) [µM] | IC50 (HUVEC [4]) [µM] | IC50 (MCF7 [6]) [µM] | IC50 (HeLa [3]; [16]) [µM] | also measured
C#CCNC(=O)Nc1cccc(CNCc2ccccc2)c1 | 192 | 0.318 | 50 | 343 |  | Activity (HUVEC [2]): Active; IC50 (HeLa [3]; hela): Not Active; Activity (HUVEC [5]): Non-toxic
C#CCNC(=O)Nc1cccc(CNCc2ccc(C)cc2)c1 |  |  |  | 49.9 | 329 | 
C#CCNC(=O)Nc1cccc(CCl)c1 | 10.5 | 0.036 | 20 | 1.48 | 1.55 | inhibition [7]: Active; Ratio (HUVEC [8]): 77; inhibition of growth at 100 µM (MCF7 [9]): 85.2%; inhibition of growth at 100 µM (HeLa [10]): 86.9%; EC50 (HUVEC [11]): 0.26 µM; inhibition at 0.025 µM (HUVEC [12]): 21.2%; inhibition [13]: inactive; inhibition [14]: inactive
C#CCNC(=O)Nc1cccc(CNCc2ccc(OC)cc2)c1 |  |  |  | 195 | 392 | 
COc1ccc(N(C(=O)N(C)C)c2nnc(-c3ccccc3)s2)cc1OC |  |  |  |  |  | IC50 (K562): 3 µM
C#CCNC(=O)Nc1cccc(COc2ccc(C(=O)OC)cc2)c1 | 78.2 | 0.215 | 100 | 74.9 | 12.3 | inhibition at 6.25 µM (HUVEC [15]): 46.5%; Ratio (HUVEC [8]): 6; EC50 (HUVEC [11]): 17.5 µM; inhibition [13]: inactive; inhibition [14]: inactive
COc1cccc2c1C(=O)c1c(O)c3c(c(O)c1C2=O)C[C@@](O)(C(=O)CO)C[C@@H]3O[C@H]1C[C@H](N)[C@H](O)[C@H](C)O1 [DOXORUBICIN] |  |  |  |  | 0.19 | 
C#CCNC(=O)Nc1cccc(CNCc2ccc(OC(F)(F)F)cc2)c1 |  |  |  | 283 | 339 | 
C#Cc1cccc(Nc2ncnc3cc(OCCOC)c(OCCOC)cc23)c1 [ERLOTINIB] |  | 0.055 |  |  |  | 
CNC(=O)c1cc(Oc2ccc(NC(=O)Nc3ccc(Cl)c(C(F)(F)F)c3)cc2)ccn1 [SORAFENIB] |  |  |  |  |  | IC50 (MDA-MB-231): 2.5 µM
